Published values pooled from the literature.
Lines come from different studies, so protocols differ.
Cell line: Jurkat
Read-out: cell growth or viability

Compound	assay	setting	IC50
CCCCCC/C=C1\CC2C=CC=CC1C2C1CCCCC1=O (stereo not drawn)	flow cytometry		29 nM
COc1cccc2c1C(=O)c1c(O)c3c(c(O)c1C2=O)C[C@@](O)(C(=O)CO)C[C@@H]3O[C@H]1C[C@H](N)[C@H](O)[C@H](C)O1	MTT	48 h	2.5 µg/mL
CC[C@]1(O)C[C@H]2CN(CCc3c([nH]c4ccccc34)[C@@](C(=O)OC)(c3cc4c(cc3OC)N(C=O)[C@H]3[C@@](O)(C(=O)OC)[C@H](OC(C)=O)[C@]5(CC)C=CCN6CC[C@]43[C@@H]65)C2)C1	MTT		1.1 nM
COc1cc(/C=C/C(=O)CC(=O)/C=C/c2ccc(O)c(OC)c2)ccc1O	MTT	48 h	28.9 µg/mL
COCCOCOc1cc(O)c(-c2cc(-c3ccc(C(=O)O)cc3)no2)cc1C12CC3CC(CC(C3)C1)C2	ATP luminescence	24 h	1950 nM
CCCCCCCCC1=CC2C=CC=CC1C2C1CCCCC1=O (stereo not drawn)	flow cytometry		79 nM
CC(=O)O[C@H]1C(=O)[C@@]2(C)[C@H]([C@H](OC(=O)c3ccccc3)[C@]3(O)C[C@H](OC(=O)[C@H](O)[C@@H](NC(=O)c4ccccc4)c4ccccc4)C(C)=C1C3(C)C)[C@]1(OC(C)=O)CO[C@@H]1C[C@@H]2O		72 h	2.8 nM
COCCOCOc1ccc(C(=O)/C=C/c2ccc(C(=O)O)cc2)cc1C12CC3CC(CC(C3)C1)C2	ATP luminescence	24 h	1800 nM
O=C1CCCCC1C1C2C=CC=CC1/C(=C/Cc1ccccc1)C2 (stereo not drawn)	flow cytometry		61 nM
C[C@@H](O)C(=O)CCCCCCC(=O)Nc1ccccc1	thymidine uptake		92000 nM
COc1ccc(/C=C\c2cc(OC)c(OC)c(OC)c2)cc1O			5 nM
CCCCN(Cc1ccc(C(=O)NO)cc1)C(=O)Nc1ccccc1	ATP luminescence	72 h	7410 nM
O=C1CCCCC1C1C2C=CC=CC1C(C1CC1)=C2 (stereo not drawn)	flow cytometry		39 nM
CC(=O)O[C@H](C)C(=O)CCCCCCC(=O)Nc1ccccc1	thymidine uptake		> 100000 nM
CCCON(Cc1ccc(C(=O)NO)cc1)C(=O)Nc1ccccc1	ATP luminescence	72 h	7090 nM
